In article PMC7909006 (Clinical cancer research : an official journal of the …, 2020):

What was measured:
[1] = test system: peripheral blood immune cells; test: Pharmacodynamics: fold change in peripheral blood; format: in vivo, human
In short: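 Complete blood counts, including absolute monocyte count, were taken as safety labs before treatment, mid-C1, before C2–C9, then every other cycle and at end of therapy. Patients took the oral agent once daily on a continuous 28-day cycle, dosed by BSA at 400, 600 or 800 mg/m2.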

[2] = recurrent glioblastoma patients, plasma taken at time of surgery; cited from earlier work
[3] = test system: circulating monocytes and regulatory T cells and TAMs; conditions: cited from earlier work
[4] = adults; cited from earlier work
[5] = test system: recurrent or refractory acute leukemias or solid tumors including NF1 PN; test: Tumor response; format: in vivo, human
In short: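 Tumors assessed at baseline (within 14 days before start), then after every even 28-day cycle with the same imaging modality. Criteria were RECIST v1.1 for solid tumors, WHO for brain tumors, and volumetric MRI for NF1 plexiform neurofibromas (baseline, every 4th cycle in year 1, then every 6 cycles). Leukemia was followed by blood and marrow each cycle. Treatment lasted up to two years.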

[6] = patient 2, Osteosarcoma, dose level 1
[7] = patient 3, Ewing Sarcoma, dose level 1
[8] = patient 4, NF1 plexiform neurofibroma, dose level 1
[9] = patient 5, NF1 plexiform neurofibroma, dose level 2
[10] = patient 6, NF1 plexiform neurofibroma, dose level 2
[11] = patient 7, Central Nervous System PNET, dose level 2
[12] = patient 8, Primary brain tumor, dose level 2
[13] = patient 9, NF1 malignant peripheral nerve sheath tumor, dose level 3
[14] = patient 10, Osteosarcoma, dose level 3
[15] = patient 11, Osteosarcoma, dose level 3
[16] = patient 12, Embryonal rhabdomyosarcoma, dose level 3
[17] = patient 13, Acute myeloid leukemia, dose level 3
[18] = patient 14, Spindle cell carcinoma, dose level 3
[19] = patient 15, Aneurysmal fibrous histiocytoma, dose level 3
[20] = patient 16, Glioblastoma, dose level 3

In the case of FC(F)(F)c1ccc(CNc2ccc(Cc3c[nH]c4ncc(Cl)cc34)cn2)cn1 [Pexidartinib], the “Neutrophils % + bands, Med. Fold Change (95% CI) from Day 1” value ([1]; 14–16 Days from C1, N=13) is reported as 1.08 (0.96, 1.13), the “Platelet Count, Med. Fold Change (95% CI) from Day 1” value ([1]; 14–16 Days from C1, N=13) is reported as 0.97 (0.83, 1.13) and the “White blood cell (WBC), Med. Fold Change (95% CI) from Day 1” value ([1]; 14–16 Days from C1, N=13) is reported as 0.85 (0.65, 1.06). The “Absolute Immature Granulocyte, Med. Fold Change (95% CI) from Day 1” value ([1]; 27–29 Days from C1, N=6) was 0.20 (0.00, 2.50), the “Immature granulocytes, Med. Fold Change (95% CI) from Day 1” value ([1]; 27–29 Days from C1, N=6) was 0.24 (0.00, 2.00) and the “Absolute Eosinophil Count, Med. Fold Change (95% CI) from Day 1” value ([1]; 27–29 Days from C1, N=8) was 0.63 (0.31, 5.37). The “Eosinophils %, Med. Fold Change (95% CI) from Day 1” value ([1]; 27–29 Days from C1, N=8) was 0.76 (0.48, 4.19), the “Absolute Basophil Count, Med. Fold Change (95% CI) from Day 1” value ([1]; 27–29 Days from C1, N=9) was 0.33 (0.00, 0.67) and the “Basophils %, Med. Fold Change (95% CI) from Day 1” value ([1]; 27–29 Days from C1, N=9) was 0.22 (0.00, 0.83). For the same compound, the “Absolute Lymphocyte Count, Med. Fold Change (95% CI) from Day 1” value ([1]; 27–29 Days from C1, N=10) was 0.86 (0.60, 1.21), the “Absolute Monocyte Count, Med. Fold Change (95% CI) from Day 1” value ([1]; 27–29 Days from C1, N=10) was 0.64 (0.26, 0.88) and the “Absolute Neutrophil Count, Med. Fold Change (95% CI) from Day 1” value ([1]; 27–29 Days from C1, N=10) was 0.70 (0.46, 1.66). The “Hemoglobin (Hgb), Med. Fold Change (95% CI) from Day 1” value ([1]; 27–29 Days from C1, N=10) was 1.03 (0.95, 1.13), the “Lymphocytes %, Med. Fold Change (95% CI) from Day 1” value ([1]; 27–29 Days from C1, N=10) was 1.28 (0.47, 1.95) and the “Monocytes %, Med. Fold Change (95% CI) from Day 1” value ([1]; 27–29 Days from C1, N=10) was 0.84 (0.26, 1.06). For the same compound, the “Neutrophils % + bands, Med. Fold Change (95% CI) from Day 1” value ([1]; 27–29 Days from C1, N=10) was 0.97 (0.78, 1.30), the “Platelet Count, Med. Fold Change (95% CI) from Day 1” value ([1]; 27–29 Days from C1, N=10) was 0.94 (0.79, 1.18) and the “White blood cell (WBC), Med. Fold Change (95% CI) from Day 1” value ([1]; 27–29 Days from C1, N=10) was 0.81 (0.58, 1.28). The “Median ratio of tumor/plasma concentrations” value [2] was 70%, the “Effect on immune cells in a preclinical model” value [3] was “decreases in circulating monocytes and regulatory T cells and TAMs” and the Median terminal half-life [4] was 16.8 h. The “Sustained partial response, RECIST decrease in longest diameter of target lesion” value ([5]; 1 patient with peritoneal mesothelioma, 400 mg/m^2/day DL) was 67%, the “Stable disease, number of patients” value ([5]; 16 patients enrolled) was “three” and the “Median number of treatment cycles received” value ([5]; 16 patients, 1 C = 28 days) was 1 C. For the same compound, the “Duration of stable disease prior to disease progression” value ([5]; one patient with metastatic, rapidly progressive osteosarcoma, 1 C = 28 days) was 4 C, the “Reason Off Treatment” value ([5]; patient 1, Peritoneal mesothelioma, dose level 1) was “Remains on Study” and the “Reason Off Treatment” value [5, 6] was “Progressive Disease”. For the same compound, the “Time-point Off Treatment” value [5, 6] was “Cycle 1 Day 23”, the “Reason Off Treatment” value [5, 7] was “Progressive Disease” and the “Time-point Off Treatment” value [5, 7] was “Cycle 1 Day 28”. For the same compound, the “Reason Off Treatment” value [5, 8] was “Best Interest of Patient”, the “Time-point Off Treatment” value [5, 8] was “After Cycle 4” and the “Reason Off Treatment” value [5, 9] was “Withdrawal of Consent”. For the same compound, the “Time-point Off Treatment” value [5, 9] was “After Cycle 1 (took 23 doses)”, the “Reason Off Treatment” value [5, 10] was “Best Interest of Patient” and the “Time-point Off Treatment” value [5, 10] was “After Cycle 6”. For the same compound, the “Reason Off Treatment” value [5, 11] was “Progressive Disease”, the “Time-point Off Treatment” value [5, 11] was “After Cycle 1” and the “Reason Off Treatment” value [5, 12] was “Progressive Disease”. For the same compound, the “Time-point Off Treatment” value [5, 12] was “After Cycle 1”, the “Reason Off Treatment” value [5, 13] was “Progressive Disease” and the “Time-point Off Treatment” value [5, 13] was “Cycle 2 Day 28”. For the same compound, the “Reason Off Treatment” value [5, 14] was “Progressive Disease”, the “Time-point Off Treatment” value [5, 14] was “Cycle 4 Day 6” and the “Reason Off Treatment” value [5, 15] was “Progressive Disease”. The “Time-point Off Treatment” value [5, 15] was “Cycle 3 Day 1”, the “Reason Off Treatment” value [5, 16] was “Progressive Disease” and the “Time-point Off Treatment” value [5, 16] was “Cycle 1 Day 12”. For the same compound, the “Reason Off Treatment” value [5, 17] was “Progressive Disease”, the “Time-point Off Treatment” value [5, 17] was “Cycle 1 Day 15” and the “Reason Off Treatment” value [5, 18] was “Progressive Disease”. The “Time-point Off Treatment” value [5, 18] was “Cycle 1 Day 23”, the “Reason Off Treatment” value [5, 19] was “Progressive Disease” and the “Time-point Off Treatment” value [5, 19] was “Cycle 3 Day 16”. The “Reason Off Treatment” value [5, 20] was “Progressive Disease” and the “Time-point Off Treatment” value [5, 20] was “Cycle 2 Day 5”.
